Where “and” joins values, the source holds several entries; their conditions need not be identical. Equal entries are not always repeated.
Tests used:
Assay type in all cases: in vivo
[1] = tested on: amygdala kindled Wistar rats; experiment: Amygdala kindled rat seizure model; settings: 16 mg/kg orally, 60 min prior to stimulation
In short: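 Male Wistar rats had electrodes implanted under isoflurane with carprofen (5 mg/kg s.c.). Each treatment ran over 2 days with a 2-day washout. Day 1: oral vehicle (0.5% methylcellulose), then stimulation 60 or 120 min later. […] Seizures were scored on the Racine scale (0–5), and amygdala and cortical EEG afterdischarge duration was analysed off-line. Statistics: Wilcoxon test (severity) and paired t test (afterdischarge) vs baseline.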

CF‐1 mice = experiment: Mouse fixed-speed rotarod test of minimal motor impairment; settings: 1 mg/kg i.p.
In short: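 Mice were tested on a fixed-speed rotarod at 6 rpm immediately before 6 Hz stimulation at 32 or 44 mA. A mouse falling off 3 times within 1 min was scored impaired. The experimenter was blinded to treatment.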

[2] = tested on: CF‐1 mice, 6 Hz psychomotor seizure; experiment: Mouse 6 Hz seizure test; settings: 1 mg/kg i.p., 0.25 h pretreatment
[3] = tested on: Genetic Absence Epilepsy Rat from Strasbourg (GAERS); experiment: GAERS model, spontaneous spike-and-wave discharges; settings: 3 mg/kg oral; discharges increased progressively afterwards
In short: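 Adult male GAERS rats (4–8 months) had frontal and parietal cortical EEG recorded while freely moving. […] SWDs were counted over a 20-min baseline (−25 to −5 min) and in 20-min epochs from 10 to 130 min post-dose. Analysis: mixed-model repeated-measures ANOVA with Dunnett vs vehicle; ED50 from a variable-slope curve fit of overall rate as % baseline.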

## CN1C(=O)CN=C(c2ccccc2)c2cc(Cl)ccc21 [Diazepam]
[1]
  Change in mean afterdischarge duration in the amygdala vs baseline: −69%
  Change in mean afterdischarge duration in the cortex vs baseline: −75%
  Change in mean seizure severity score (Racine scale) vs baseline: −3.7
CF‐1 mice; immediately prior to 6 Hz 32 mA stimulation
  Rotarod impairment (mice impaired/tested), 32 mA group: 0/10
CF‐1 mice; immediately prior to 6 Hz 44 mA stimulation
  Rotarod impairment (mice impaired/tested), 44 mA group: 0/10
[2]; 32 mA
  Seizure protection 32 mA (mice protected/tested): 10/10
[2]; 44 mA
  Seizure protection 44 mA (mice protected/tested): 3 of 10 and 3/10
[3]
  Effect on SWDs in the first epoch (10–30 min): rapid and almost complete elimination of SWDs

From PMC12169410 (Epilepsia, 2025)
